{"source": "ChEMBL document CHEMBL4118021", "about": "“Studies of TAK1-centered polypharmacology with novel covalent TAK1 inhibitors” (Bioorg Med Chem, 2017)", "type_in_all_cases": "cell-based", "key": {"[1]": {"target": "Serine/threonine-protein kinase SMG1 (Homo sapiens) (UniProt Q96Q15)", "sequence (Q96Q15 whole entry)": "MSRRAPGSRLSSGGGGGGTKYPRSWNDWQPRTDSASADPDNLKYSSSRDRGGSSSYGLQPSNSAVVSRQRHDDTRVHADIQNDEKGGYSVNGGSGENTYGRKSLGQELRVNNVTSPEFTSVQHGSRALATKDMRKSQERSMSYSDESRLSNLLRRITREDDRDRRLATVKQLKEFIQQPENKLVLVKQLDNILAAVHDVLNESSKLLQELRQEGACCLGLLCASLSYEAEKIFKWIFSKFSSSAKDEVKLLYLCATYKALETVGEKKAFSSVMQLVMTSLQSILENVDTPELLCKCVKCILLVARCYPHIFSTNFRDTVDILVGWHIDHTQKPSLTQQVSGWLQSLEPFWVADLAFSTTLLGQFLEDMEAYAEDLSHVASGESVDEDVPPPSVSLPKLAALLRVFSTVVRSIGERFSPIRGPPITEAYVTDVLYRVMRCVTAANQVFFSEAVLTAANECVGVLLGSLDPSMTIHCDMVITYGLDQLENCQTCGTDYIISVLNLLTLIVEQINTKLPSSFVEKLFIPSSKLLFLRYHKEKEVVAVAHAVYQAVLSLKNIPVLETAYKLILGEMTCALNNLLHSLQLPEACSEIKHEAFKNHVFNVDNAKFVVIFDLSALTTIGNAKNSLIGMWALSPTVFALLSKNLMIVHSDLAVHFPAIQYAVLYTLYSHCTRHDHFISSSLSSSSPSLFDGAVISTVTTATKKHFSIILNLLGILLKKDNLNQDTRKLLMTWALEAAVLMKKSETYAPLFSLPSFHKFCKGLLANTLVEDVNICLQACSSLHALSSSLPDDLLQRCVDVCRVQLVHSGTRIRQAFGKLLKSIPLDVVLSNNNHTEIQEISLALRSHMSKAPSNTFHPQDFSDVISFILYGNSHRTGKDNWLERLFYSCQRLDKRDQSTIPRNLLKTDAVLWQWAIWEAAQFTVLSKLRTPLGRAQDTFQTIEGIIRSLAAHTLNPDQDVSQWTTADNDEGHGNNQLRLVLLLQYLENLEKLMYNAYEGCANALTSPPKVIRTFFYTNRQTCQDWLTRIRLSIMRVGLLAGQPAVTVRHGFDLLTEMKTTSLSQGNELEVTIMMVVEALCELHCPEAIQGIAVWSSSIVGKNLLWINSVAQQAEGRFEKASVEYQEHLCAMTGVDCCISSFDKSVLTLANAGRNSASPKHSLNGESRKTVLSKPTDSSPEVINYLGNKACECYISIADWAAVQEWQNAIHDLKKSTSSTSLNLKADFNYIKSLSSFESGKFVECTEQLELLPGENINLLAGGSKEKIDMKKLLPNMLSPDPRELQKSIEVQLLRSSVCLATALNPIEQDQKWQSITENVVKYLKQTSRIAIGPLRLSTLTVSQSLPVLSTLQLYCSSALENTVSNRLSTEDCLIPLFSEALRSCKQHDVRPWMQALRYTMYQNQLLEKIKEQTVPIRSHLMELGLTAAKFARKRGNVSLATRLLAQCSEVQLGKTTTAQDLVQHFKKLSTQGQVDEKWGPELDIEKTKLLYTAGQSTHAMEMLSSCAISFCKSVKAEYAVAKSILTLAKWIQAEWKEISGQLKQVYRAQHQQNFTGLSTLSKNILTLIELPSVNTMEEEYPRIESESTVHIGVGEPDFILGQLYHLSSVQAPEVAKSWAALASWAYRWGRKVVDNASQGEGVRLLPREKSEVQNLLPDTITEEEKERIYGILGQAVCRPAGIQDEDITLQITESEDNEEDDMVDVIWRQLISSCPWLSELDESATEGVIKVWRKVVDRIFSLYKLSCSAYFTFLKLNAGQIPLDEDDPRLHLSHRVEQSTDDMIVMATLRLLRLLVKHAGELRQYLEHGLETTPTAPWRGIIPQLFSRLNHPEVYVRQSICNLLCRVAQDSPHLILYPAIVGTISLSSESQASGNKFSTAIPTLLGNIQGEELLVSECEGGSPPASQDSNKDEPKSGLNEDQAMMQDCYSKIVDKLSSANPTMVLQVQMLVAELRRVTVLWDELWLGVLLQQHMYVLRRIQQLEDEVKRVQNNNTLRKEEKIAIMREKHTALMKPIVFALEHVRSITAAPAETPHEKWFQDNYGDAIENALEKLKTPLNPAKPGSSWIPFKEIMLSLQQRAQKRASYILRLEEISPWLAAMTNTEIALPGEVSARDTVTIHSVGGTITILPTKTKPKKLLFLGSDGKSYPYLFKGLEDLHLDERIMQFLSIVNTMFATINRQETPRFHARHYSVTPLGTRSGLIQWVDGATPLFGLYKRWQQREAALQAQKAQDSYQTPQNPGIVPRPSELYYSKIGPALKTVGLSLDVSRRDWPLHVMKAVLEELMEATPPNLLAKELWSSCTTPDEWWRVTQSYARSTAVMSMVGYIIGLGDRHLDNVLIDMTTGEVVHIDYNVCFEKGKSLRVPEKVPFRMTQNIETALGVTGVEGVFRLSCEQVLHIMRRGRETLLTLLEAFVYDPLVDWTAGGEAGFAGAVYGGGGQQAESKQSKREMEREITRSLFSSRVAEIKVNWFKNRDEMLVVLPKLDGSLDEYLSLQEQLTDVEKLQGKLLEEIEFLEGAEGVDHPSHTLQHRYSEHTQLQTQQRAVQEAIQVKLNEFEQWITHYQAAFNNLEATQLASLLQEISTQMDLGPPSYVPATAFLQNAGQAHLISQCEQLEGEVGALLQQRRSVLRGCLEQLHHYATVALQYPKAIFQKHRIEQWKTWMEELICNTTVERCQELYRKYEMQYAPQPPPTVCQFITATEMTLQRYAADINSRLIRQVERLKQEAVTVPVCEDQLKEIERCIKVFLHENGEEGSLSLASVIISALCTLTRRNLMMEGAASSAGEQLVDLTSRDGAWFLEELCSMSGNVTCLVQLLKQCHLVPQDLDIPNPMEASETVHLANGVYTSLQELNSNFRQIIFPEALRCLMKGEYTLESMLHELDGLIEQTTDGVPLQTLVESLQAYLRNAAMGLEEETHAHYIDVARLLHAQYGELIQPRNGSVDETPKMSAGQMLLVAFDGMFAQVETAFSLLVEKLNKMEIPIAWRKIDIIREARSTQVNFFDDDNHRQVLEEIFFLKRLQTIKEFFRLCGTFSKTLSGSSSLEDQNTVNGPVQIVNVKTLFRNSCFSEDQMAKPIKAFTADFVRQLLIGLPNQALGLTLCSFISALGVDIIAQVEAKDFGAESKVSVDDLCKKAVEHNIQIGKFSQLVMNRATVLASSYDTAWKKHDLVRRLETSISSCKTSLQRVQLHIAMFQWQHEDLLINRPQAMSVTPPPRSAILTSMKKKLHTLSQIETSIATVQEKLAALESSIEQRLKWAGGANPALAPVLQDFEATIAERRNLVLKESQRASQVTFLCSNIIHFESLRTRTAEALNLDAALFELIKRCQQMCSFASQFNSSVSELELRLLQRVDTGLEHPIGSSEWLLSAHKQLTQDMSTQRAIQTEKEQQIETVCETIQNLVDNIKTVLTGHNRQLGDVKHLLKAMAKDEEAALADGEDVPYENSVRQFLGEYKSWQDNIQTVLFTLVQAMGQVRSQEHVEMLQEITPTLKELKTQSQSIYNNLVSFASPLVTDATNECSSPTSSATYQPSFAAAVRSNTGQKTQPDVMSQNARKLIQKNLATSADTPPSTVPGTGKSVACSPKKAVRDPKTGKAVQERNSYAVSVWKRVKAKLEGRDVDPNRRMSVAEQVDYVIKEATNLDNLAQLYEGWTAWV", "assay": "Inhibition of SMG1 in human SKCO1 cells at 1 uM after 4 hrs using biotin labeled DTVTIHSVGGTITILPTKTKPK probe by mass-spectrometric analysis relative to control", "how_it_was_run": "(§1)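 Live SK-CO-1 cells exposed to compound at 1 μM or DMSO for 4 h (KiNativ). Lysates then labeled with lysine-reactive ATP/ADP-biotin probe, and probe-labeled kinase peptides quantified by mass spectrometry. Percent inhibition of probe-dependent recovery calculated relative to DMSO-treated cells.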"}, "[2]": {"target": "T1, EKC/KEOPS complex subunit TP53RK (Homo sapiens) (UniProt Q96S44)", "T1 sequence (whole entry)": "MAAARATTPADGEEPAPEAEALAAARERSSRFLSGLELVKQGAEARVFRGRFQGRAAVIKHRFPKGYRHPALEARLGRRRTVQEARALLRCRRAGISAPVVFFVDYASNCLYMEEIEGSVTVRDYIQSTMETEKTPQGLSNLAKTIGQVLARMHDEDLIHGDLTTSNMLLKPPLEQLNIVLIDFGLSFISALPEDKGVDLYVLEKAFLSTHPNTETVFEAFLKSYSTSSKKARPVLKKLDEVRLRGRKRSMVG", "assay": "Inhibition of PRPK in human SKCO1 cells at 1 uM after 4 hrs using biotin labeled FLSGLELVKQGAEAR probe by mass-spectrometric analysis relative to control", "how_it_was_run": "as §1"}, "[3]": {"target": "Serine/threonine-protein kinase MARK2 (Homo sapiens) (UniProt Q7KZI7)", "assay": "Inhibition of MARK2 in human SKCO1 cells at 1 uM after 4 hrs using biotin labeled EVAVKIIDKTQLNSSSLQK probe by mass-spectrometric analysis relative to control"}, "[4]": {"target": "eIF-2-alpha kinase GCN2 (Homo sapiens) (UniProt Q9P2K8)", "assay": "Inhibition of GCN2 domain2 in human SKCO1 cells at 1 uM after 4 hrs using biotin labeled DLKPVNIFLDSDDHVK probe by mass-spectrometric analysis relative to control"}, "[5]": {"target": "T2, Serine/threonine-protein kinase tousled-like 1 (Homo sapiens) (UniProt Q9UKI8)", "T2 sequence (whole entry)": "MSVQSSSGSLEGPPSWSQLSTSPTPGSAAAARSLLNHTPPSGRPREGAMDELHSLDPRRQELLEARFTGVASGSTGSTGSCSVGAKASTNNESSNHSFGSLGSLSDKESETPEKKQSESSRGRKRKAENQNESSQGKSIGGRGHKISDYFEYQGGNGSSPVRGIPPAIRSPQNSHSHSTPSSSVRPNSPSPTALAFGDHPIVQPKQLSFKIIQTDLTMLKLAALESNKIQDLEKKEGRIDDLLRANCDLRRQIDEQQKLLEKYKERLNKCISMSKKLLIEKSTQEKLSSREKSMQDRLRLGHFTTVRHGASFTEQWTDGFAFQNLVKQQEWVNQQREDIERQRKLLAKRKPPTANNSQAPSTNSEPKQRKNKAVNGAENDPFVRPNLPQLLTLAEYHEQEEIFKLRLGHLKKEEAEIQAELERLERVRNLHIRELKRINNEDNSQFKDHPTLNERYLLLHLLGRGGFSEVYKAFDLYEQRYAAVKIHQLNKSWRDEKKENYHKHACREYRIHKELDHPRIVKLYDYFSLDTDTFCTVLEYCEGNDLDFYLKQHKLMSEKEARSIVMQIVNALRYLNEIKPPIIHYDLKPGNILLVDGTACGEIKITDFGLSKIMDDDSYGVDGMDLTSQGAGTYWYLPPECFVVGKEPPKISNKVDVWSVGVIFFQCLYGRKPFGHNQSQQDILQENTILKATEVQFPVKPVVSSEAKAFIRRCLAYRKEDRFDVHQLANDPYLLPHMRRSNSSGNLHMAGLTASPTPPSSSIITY", "assay": "Inhibition of TLK1 in human SKCO1 cells at 1 uM after 4 hrs using biotin labeled YLNEIKPPIIHYDLKPGNILLVDGTACEIK probe by mass-spectrometric analysis relative to control", "how_it_was_run": "as §1"}, "[6]": {"target": "Serine/threonine-protein kinase PAK 2 (Homo sapiens) (UniProt Q13177)", "sequence (Q13177 whole entry)": "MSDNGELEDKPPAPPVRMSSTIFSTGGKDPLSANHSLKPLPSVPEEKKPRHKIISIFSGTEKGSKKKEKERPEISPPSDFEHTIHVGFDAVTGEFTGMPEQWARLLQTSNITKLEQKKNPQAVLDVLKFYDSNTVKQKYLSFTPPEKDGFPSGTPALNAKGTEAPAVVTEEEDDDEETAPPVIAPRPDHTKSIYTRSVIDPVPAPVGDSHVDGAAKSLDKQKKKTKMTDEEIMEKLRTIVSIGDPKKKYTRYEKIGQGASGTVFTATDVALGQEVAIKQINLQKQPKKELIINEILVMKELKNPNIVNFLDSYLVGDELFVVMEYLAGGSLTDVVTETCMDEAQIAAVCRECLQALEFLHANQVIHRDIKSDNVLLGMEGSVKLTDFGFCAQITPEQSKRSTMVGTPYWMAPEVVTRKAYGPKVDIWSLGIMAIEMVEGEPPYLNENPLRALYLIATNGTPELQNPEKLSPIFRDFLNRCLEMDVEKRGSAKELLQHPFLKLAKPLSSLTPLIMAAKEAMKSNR", "assay": "Inhibition of PAK2 in human SKCO1 cells at 1 uM after 4 hrs using biotin labeled IGQGASGTVFTATDVALGQEVAIKQINLQK probe by mass-spectrometric analysis relative to control", "how_it_was_run": "as §1"}, "[7]": {"target": "T3, Aurora kinase A (Homo sapiens) (UniProt O14965)", "T3 sequence (whole entry)": "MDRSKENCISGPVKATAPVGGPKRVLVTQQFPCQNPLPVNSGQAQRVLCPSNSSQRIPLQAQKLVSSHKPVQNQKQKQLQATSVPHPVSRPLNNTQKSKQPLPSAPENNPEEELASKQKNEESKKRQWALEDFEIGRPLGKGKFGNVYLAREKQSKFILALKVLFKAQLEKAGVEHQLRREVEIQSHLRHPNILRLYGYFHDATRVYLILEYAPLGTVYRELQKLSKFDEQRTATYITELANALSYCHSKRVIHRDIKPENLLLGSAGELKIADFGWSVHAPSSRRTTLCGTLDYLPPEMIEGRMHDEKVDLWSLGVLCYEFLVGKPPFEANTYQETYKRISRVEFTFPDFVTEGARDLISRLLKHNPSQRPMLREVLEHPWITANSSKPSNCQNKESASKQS", "assay": "Inhibition of AurA in human SKCO1 cells at 1 uM after 4 hrs using biotin labeled FILALKVLFK probe by mass-spectrometric analysis relative to control", "how_it_was_run": "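Live SK-CO-1 cells were treated 4 h with compound at 1 μM or DMSO, then lysed. Lysates were labeled with a lysine-reactive ATP/ADP-biotin probe and analysed by mass spectrometry. Percent inhibition is the loss of probe-dependent recovery of the kinase peptide relative to DMSO.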"}, "[8]": {"target": "Dual specificity mitogen-activated protein kinase kinase 1 (Homo sapiens) (UniProt Q02750)", "sequence (Q02750 whole entry)": "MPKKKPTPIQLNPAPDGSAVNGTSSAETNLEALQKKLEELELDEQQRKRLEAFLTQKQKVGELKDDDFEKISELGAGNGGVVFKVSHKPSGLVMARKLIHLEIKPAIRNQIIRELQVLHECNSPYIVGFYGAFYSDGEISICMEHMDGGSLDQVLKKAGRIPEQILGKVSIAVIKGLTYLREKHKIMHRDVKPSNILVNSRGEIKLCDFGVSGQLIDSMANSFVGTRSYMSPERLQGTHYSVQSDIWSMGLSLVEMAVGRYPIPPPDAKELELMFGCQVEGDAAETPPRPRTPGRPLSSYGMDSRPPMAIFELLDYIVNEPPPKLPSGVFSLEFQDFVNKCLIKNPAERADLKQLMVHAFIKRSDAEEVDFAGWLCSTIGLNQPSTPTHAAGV", "assay": "Inhibition of MAP2K1 in human SKCO1 cells at 1 uM after 4 hrs using biotin labeled IMHRDVKPSNILVNSR probe by mass-spectrometric analysis relative to control", "how_it_was_run": "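Live SK-CO-1 cells treated 4 h at 1 μM (DMSO control); cells lysed and lysates labeled with lysine-reactive ATP/ADP-biotin probe (KiNativ); probe-labeled kinase peptides quantified by mass spectrometry; inhibition expressed as percent reduction in probe-dependent recovery versus DMSO-treated cells.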"}, "[9]": {"target": "Cyclin-dependent kinase 18 (Homo sapiens) (UniProt Q07002)", "sequence (Q07002 whole entry)": "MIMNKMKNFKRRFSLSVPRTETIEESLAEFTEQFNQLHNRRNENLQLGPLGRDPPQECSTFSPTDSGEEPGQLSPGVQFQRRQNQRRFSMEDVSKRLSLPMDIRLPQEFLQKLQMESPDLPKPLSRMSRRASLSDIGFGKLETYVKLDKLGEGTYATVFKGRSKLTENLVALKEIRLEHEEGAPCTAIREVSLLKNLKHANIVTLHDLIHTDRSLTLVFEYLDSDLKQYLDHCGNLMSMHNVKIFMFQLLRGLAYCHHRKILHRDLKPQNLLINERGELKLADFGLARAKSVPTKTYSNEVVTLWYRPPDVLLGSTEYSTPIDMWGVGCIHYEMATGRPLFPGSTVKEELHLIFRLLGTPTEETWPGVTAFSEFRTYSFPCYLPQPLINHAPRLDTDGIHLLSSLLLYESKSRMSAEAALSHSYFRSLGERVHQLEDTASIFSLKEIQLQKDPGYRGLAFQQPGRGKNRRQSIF", "assay": "Inhibition of PCTAIRE3 in human SKCO1 cells at 1 uM after 4 hrs using biotin labeled DLKPQNLLINER probe by mass-spectrometric analysis relative to control", "how_it_was_run": "as §1"}}}
{"smiles": "C=CC(=O)Nc1ccccc1Nc1nc(Nc2ccc(N3CCN(C)CC3)cc2)ncc1Cl", "values": [{"measurement": "inhibition", "setting": "[1]", "value": 0.8, "unit": "%"}, {"measurement": "inhibition", "setting": "[2]", "value": 42.1, "unit": "%"}, {"measurement": "inhibition", "setting": "[3]", "value": 2.5, "unit": "%"}, {"measurement": "inhibition", "setting": "[4]", "value": 14.6, "unit": "%"}, {"measurement": "inhibition", "setting": "[5]", "value": 2.3, "unit": "%"}, {"measurement": "inhibition", "setting": "[6]", "value": -8.6, "unit": "%"}, {"measurement": "inhibition", "setting": "[7]", "value": 87.2, "unit": "%"}, {"measurement": "inhibition", "setting": "[8]", "value": 60, "unit": "%"}, {"measurement": "inhibition", "setting": "[9]", "value": -3.2, "unit": "%"}]}
{"smiles": "COc1cc(O)c2c(c1)/C=C/C[C@H](O)[C@H](O)C(=O)/C=C\\C[C@H](C)OC2=O", "values": [{"measurement": "inhibition", "setting": "[1]", "value": -8.2, "unit": "%"}, {"measurement": "inhibition", "setting": "[2]", "value": 46.7, "unit": "%"}, {"measurement": "inhibition", "setting": "[3]", "value": -8.1, "unit": "%"}, {"measurement": "inhibition", "setting": "[4]", "value": -6.1, "unit": "%"}, {"measurement": "inhibition", "setting": "[5]", "value": 19.3, "unit": "%"}, {"measurement": "inhibition", "setting": "[6]", "value": -3.9, "unit": "%"}, {"measurement": "inhibition", "setting": "[7]", "value": 59.4, "unit": "%"}, {"measurement": "inhibition", "setting": "[8]", "value": 89.4, "unit": "%"}, {"measurement": "inhibition", "setting": "[9]", "value": -6.3, "unit": "%"}]}
{"smiles": "C=CC(=O)Nc1ccccc1Oc1nc(Nc2cnn(CCOC)c2)ncc1Cl", "values": [{"measurement": "inhibition", "setting": "[1]", "value": 16.4, "unit": "%"}, {"measurement": "inhibition", "setting": "[2]", "value": 46.6, "unit": "%"}, {"measurement": "inhibition", "setting": "[3]", "value": 6.3, "unit": "%"}, {"measurement": "inhibition", "setting": "[4]", "value": 1.2, "unit": "%"}, {"measurement": "inhibition", "setting": "[5]", "value": 11.3, "unit": "%"}, {"measurement": "inhibition", "setting": "[6]", "value": 3, "unit": "%"}, {"measurement": "inhibition", "setting": "[7]", "value": 52.6, "unit": "%"}, {"measurement": "inhibition", "setting": "[8]", "value": -7.9, "unit": "%"}, {"measurement": "inhibition", "setting": "[9]", "value": -5.9, "unit": "%"}]}
